Laboratory results reported in ChEMBL document CHEMBL3351699, “Diarylthiazole: an antimycobacterial scaffold potentially targeting PrrB-PrrA two-component system” (J Med Chem, 2014).
Converted amounts (≈) assume the structure as drawn. The source made the active and inactive calls. The rule behind the calls is not given here.

Columns and labels:
[1] = system: Mycobacterium tuberculosis; assay: Antimicrobial activity against Mycobacterium tuberculosis H37Rv ATCC 27294 assessed as reduction in bacterial count relative to untreated control; format: functional
How it was run: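 About 10⁶ Mtb cells/mL exposed to compound for 10 days; viable count read as Log₁₀ CFU/mL reduction versus untreated controls.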

[2] = system: Mycobacterium tuberculosis; assay: Antimicrobial activity against Mycobacterium tuberculosis H37Rv ATCC 27294 infected in human THP1 cells assessed as reduction in bacterial count at 2 times MIC relative to untreated control; format: functional, THP-1
[3] = biological target: T1, Enoyl-[acyl-carrier-protein] reductase [NADH] (Mycobacterium tuberculosis, UniProt P9WGR1); assay: Inhibition of Mycobacterium tuberculosis InhA using NADH and dodecyl coA substrate by LC-MS/MS method
T1 sequence (P9WGR1 whole entry): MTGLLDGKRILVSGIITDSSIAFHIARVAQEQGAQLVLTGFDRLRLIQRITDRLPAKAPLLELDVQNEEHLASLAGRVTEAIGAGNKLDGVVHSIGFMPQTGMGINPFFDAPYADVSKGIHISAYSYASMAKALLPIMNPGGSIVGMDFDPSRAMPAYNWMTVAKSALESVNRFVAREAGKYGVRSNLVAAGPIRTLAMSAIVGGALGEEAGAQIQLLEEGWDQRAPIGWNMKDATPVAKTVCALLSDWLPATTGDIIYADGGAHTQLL

[4] = system: Mycobacterium tuberculosis; assay: Induction of fatty acid metabolism related gene expression in Mycobacterium tuberculosis H37Rv ATCC 27294 at 7.5 ug/mL incubated for 4 hrs by DNA microarray analysis; format: functional, organism-based
How it was run: (§1)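 Total RNA was isolated from compound-treated Mtb cultures and hybridised on DNA microarrays, with RNA from an untreated Mtb culture as the control.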

[5] = system: Mycobacterium tuberculosis; assay: Induction of anaerobic state electron transport chain maintenance related gene expression in Mycobacterium tuberculosis H37Rv ATCC 27294 at 7.5 ug/mL incubated for 4 hrs by DNA microarray analysis; format: functional, organism-based; how it was run: as §1
[6] = system: Mycobacterium tuberculosis; assay: Induction of cytochrome ubiquinol oxidase gene expression in Mycobacterium tuberculosis H37Rv ATCC 27294 at 7.5 ug/mL incubated for 4 hrs by DNA microarray analysis; format: functional, organism-based; how it was run: as §1
[7] = system: Mycobacterium tuberculosis; assay: Induction of fumarate reductase gene expression in Mycobacterium tuberculosis H37Rv ATCC 27294 at 7.5 ug/mL incubated for 4 hrs by DNA microarray analysis; format: functional, organism-based; how it was run: as §1
[8] = system: Mycobacterium tuberculosis; assay: Induction of nitrate reductase gene expression in Mycobacterium tuberculosis H37Rv ATCC 27294 at 7.5 ug/mL incubated for 4 hrs by DNA microarray analysis; format: functional, organism-based; how it was run: as §1
[9] = system: Mycobacterium tuberculosis; assay: Induction of oxido-reductases gene expression in Mycobacterium tuberculosis H37Rv ATCC 27294 at 7.5 ug/mL incubated for 4 hrs by DNA microarray analysis; format: functional, organism-based; how it was run: as §1
[10] = system: Mycobacterium tuberculosis; assay: Reduction in RNA metabolism related gene expression in Mycobacterium tuberculosis H37Rv ATCC 27294 at 7.5 ug/mL incubated for 4 hrs by DNA microarray analysis; format: functional, organism-based; how it was run: as §1
[11] = system: Mycobacterium tuberculosis; assay: Reduction in protein synthesis related gene expression in Mycobacterium tuberculosis H37Rv ATCC 27294 at 7.5 ug/mL incubated for 4 hrs by DNA microarray analysis; format: functional, organism-based; how it was run: as §1
[12] = system: Mycobacterium tuberculosis; assay: Reduction in RNA polymerase subunits gene expression in Mycobacterium tuberculosis H37Rv ATCC 27294 at 7.5 ug/mL incubated for 4 hrs by DNA microarray analysis; format: functional, organism-based; how it was run: as §1
[13] = system: Mycobacterium tuberculosis; assay: Reduction in sigma factors gene expression in Mycobacterium tuberculosis H37Rv ATCC 27294 at 7.5 ug/mL incubated for 4 hrs by DNA microarray analysis; format: functional, organism-based; how it was run: as §1
[14] = system: Mycobacterium tuberculosis; assay: Reduction in ribosomal protein synthesis related gene expression in Mycobacterium tuberculosis H37Rv ATCC 27294 at 7.5 ug/mL incubated for 4 hrs by DNA microarray analysis; format: functional, organism-based; how it was run: as §1
[15] = system: Mycobacterium tuberculosis; assay: Reduction in aminoacyl t-RNA synthetases gene expression in Mycobacterium tuberculosis H37Rv ATCC 27294 at 7.5 ug/mL incubated for 4 hrs by DNA microarray analysis; format: functional, organism-based; how it was run: as §1
[16] = system: Mycobacterium tuberculosis; assay: Induction of prrA gene expression in Mycobacterium tuberculosis H37Rv ATCC 27294 at 7.5 ug/mL incubated for 4 hrs by DNA microarray analysis; format: functional
How it was run: (§2)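 Total RNA was isolated from treated Mtb cells and analysed by DNA microarray. RNA from an untreated Mtb culture served as the control, and expression was reported as mean fold change relative to that untreated control.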

[17] = system: Mycobacterium tuberculosis; assay: Induction of prrB gene expression in Mycobacterium tuberculosis H37Rv ATCC 27294 at 7.5 ug/mL incubated for 4 hrs by DNA microarray analysis; format: functional; how it was run: as §2
[18] = system: Mycobacterium tuberculosis; assay: Antimicrobial activity against Mycobacterium tuberculosis H37Rv ATCC 27294 assessed as growth inhibition after 5 days by microdilution method; format: functional; conditions: H37Rv ATCC 27294, 120 h
[19] = Solubility of the compound; format: physicochemical
[20] = system: Mycobacterium tuberculosis; assay: Bactericidal activity against Mycobacterium tuberculosis H37Rv ATCC 27294 after 5 days by microdilution method; format: functional; conditions: H37Rv ATCC 27294, 120 h
[21] = system: Mycobacterium tuberculosis; assay: Ratio of MBC for Mycobacterium tuberculosis H37Rv ATCC 27294 to MIC for Mycobacterium tuberculosis H37Rv ATCC 27294; format: functional

CCCc1cc(-c2nc(-c3ccncc3)cs2)ccn1
log10CFU/ml [1]: 3 | log10CFU/ml [2]: 1.5 | IC50 [3]: > 50 µM | Activity [4]: Active | Activity [5]: Active | Activity [6]: Active | Activity [7]: Active | Activity [8]: Active | Activity [9]: Active | Activity [10]: Active | Activity [11]: Active | Activity [12]: Active | Activity [13]: Active | Activity [14]: Active | Activity [15]: Active | fold change (FC) [16]: 0.7 | fold change (FC) [17]: 0.7 | MIC80 [18]: 0.4 µg/mL (≈ 1.42 µM) | solubility [19]: 91.5 µM (≈ 25.7 µg/mL) | MBC [20]: 0.8 µg/mL (≈ 2.84 µM) | Ratio [21]: 2
